Assay results reported in ChEMBL document CHEMBL4680152, “Molecular design, synthesis, and biological evaluation of bisamide derivatives as cyclophilin A inhibitors for HCV treatment” (Eur J Med Chem, 2020).

How the values were obtained:
[1] = Antiviral activity against recombinant HCV genotype 2a JFH-1 infected in human Huh7.5 cells after 3 days by renilla luciferase reporter gene assay; type: functional, cell-based, Hepatitis C virus subtype 2a; settings: Hepatitis C virus, JFH-1, Huh7.5, 72 h
In short: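 Huh7.5 cells in DMEM with 10% FBS were infected with JFH1-Luc reporter virus at MOI 0.004 for 5 h at 37 °C while exposed to 3-fold serial dilutions of compound. On day 3 post-infection, the cells were lysed and Renilla luciferase activity was read. EC50 was calculated from the signal. Run in triplicate.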

[2] = Cytotoxicity against human Huh7.5 cells assessed as reduction in cell viability after 3 days by MTT assay; type: cell-based; settings: time 3 day
In short: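 Huh7.5 cells were mock-infected and then treated with increasing concentrations of compound (3-fold serial dilutions), in parallel with the antiviral plates. Viability was measured by MTT assay and CC50 was derived. Run in triplicate.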

[3] = Selectivity index, ratio of CC50 for human Huh7.5 cells to EC50 for HCV genotype 2a JFH-1 infected in human Huh7.5 cells; type: toxicity, cell-based; settings: read-out: Ratio CC50/EC50
In short: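 This is the CC50/EC50 ratio. CC50 came from MTT viability of mock-infected Huh7.5 cells. EC50 came from Renilla luciferase in Huh7.5 cells infected with JFH1-Luc (MOI 0.004) and read 3 days post-infection, with 3-fold serial compound dilutions. Both were run in parallel, in triplicate.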

[4] = target: Peptidyl-prolyl cis-trans isomerase A (Homo sapiens, UniProt P62937); assay: Binding affinity to Cyclophilin A (unknown origin) by surface plasmon resonance analysis
Sequence of Peptidyl-prolyl cis-trans isomerase A (P62937 whole entry): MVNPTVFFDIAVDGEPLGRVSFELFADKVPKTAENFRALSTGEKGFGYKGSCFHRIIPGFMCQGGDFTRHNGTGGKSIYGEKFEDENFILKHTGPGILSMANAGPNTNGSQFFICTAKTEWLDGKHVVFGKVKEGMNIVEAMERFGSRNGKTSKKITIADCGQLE
In short: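 SPR was used. CypA was immobilized by EDC/NHS activation, diluted in 10 mM sodium acetate pH 6.0, then quenched with 1 M ethanolamine pH 8.5. A protein-free reference channel was used. Running buffer was PBS with 5% DMSO at 30 µL/min, with 3 min association and 4 min dissociation. Regeneration used 50 mM NaOH. KD came from kinetic fitting.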

With `COc1cc(C(C(=O)NC2CCCCC2)N(C(=O)Cc2c[nH]c3ccccc23)c2cccc3ccccc23)cc(OC)c1OC` (centres undefined) as the compound, how does the EC50 [1] read?
Its EC50 is 9.4 µM.

What about the CC50 at 72 h [2] of the same compound?
The CC50 at 72 h was 33.2 µM.

What about the selectivity ratio [3] of the same compound?
Its selectivity ratio is 3.4.

With `COc1ccc(N(C(=O)Cc2c[nH]c3ccccc23)C(C(=O)NC2CCCCC2)c2cc(OC)c(OC)c(OC)c2)cc1` (centres undefined) as the compound, how does the EC50 [1] read?
The EC50 was 5 µM.

And the CC50 at 72 h [2]?
Its CC50 at 72 h is 44.8 µM.

And the selectivity ratio [3]?
Its selectivity ratio is 9.

For `NC(=O)c1ncn([C@@H]2O[C@H](CO)[C@@H](O)[C@H]2O)n1` [RIBAVIRIN], which EC50 [1] is on record?
Its EC50 is greater than 100 µM.

What about the CC50 at 72 h [2] of the same compound?
Its CC50 at 72 h is 16.3 µM.

And the selectivity ratio [3]?
Its selectivity ratio is greater than 6.1.

What does the source list for `COc1ccc(C(C(=O)NC2CCCCC2)N(CC(OC)OC)C(=O)Cc2c[nH]c3ccccc23)cc1OC` (centres undefined)?
EC50 [1]: > 54.5 µM; CC50 at 72 h [2]: 54.5 µM

With `COc1ccc(N(C(=O)Cc2c[nH]c3ccccc23)C(C(=O)NC2CCCCC2)c2ccc(OC)c(OC)c2)cc1` (centres undefined) as the compound, how does the EC50 [1] read?
The EC50 was 3.8 µM.

And the CC50 at 72 h [2]?
Its CC50 at 72 h is 32.7 µM.

What about the selectivity ratio [3] of the same compound?
Its selectivity ratio is 8.6.

Which results are given for `COc1cc(C(C(=O)NC(C)(C)C)N(C(=O)c2cc3ccccc3[nH]2)c2ccc(C(C)C)cc2)cc(OC)c1OC` (centres undefined)?
EC50 [1]: 5.9 µM; CC50 at 72 h [2]: 36.7 µM; selectivity ratio [3]: 6.2

Which results are given for `COc1ccc(C(C(=O)NC2CCCCC2)N(C(=O)Cc2c[nH]c3ccccc23)c2ccc(C(C)C)cc2)cc1OC` (centres undefined)?
EC50 [1]: 2 µM; CC50 at 72 h [2]: 6.9 µM; selectivity ratio [3]: 3.5

With `COc1cc(C(C(=O)NC(C)(C)C)N(C(=O)Cc2c[nH]c3ccccc23)c2ccc(C(C)C)cc2)cc(OC)c1OC` (centres undefined) as the compound, how does the EC50 [1] read?
The EC50 was 6.3 µM.

And the CC50 at 72 h [2]?
The CC50 at 72 h was 13.9 µM.

What about the selectivity ratio [3] of the same compound?
The selectivity ratio was 2.3.

For `COc1ccc(C(C(=O)NC2CCCCC2)N(C(=O)Cc2c[nH]c3ccccc23)c2ccc(OC)c(OC)c2)cc1OC` (centres undefined), which EC50 [1] is on record?
Its EC50 is 5.3 µM.

What about the CC50 at 72 h [2] of the same compound?
Its CC50 at 72 h is 55.3 µM.

What about the selectivity ratio [3] of the same compound?
The selectivity ratio was 10.5.

Which results are given for `COc1ccc(N(C(=O)Cc2c[nH]c3ccccc23)C(C(=O)NC2CCCCC2)c2cc(OC)c(OC)c(OC)c2)cc1OC` (centres undefined)?
EC50 [1]: 10.2 µM; CC50 at 72 h [2]: 56.7 µM; selectivity ratio [3]: 5.5

For `COc1ccc(Cn2cc(CC(=O)N(c3ccccc3)C(C(=O)NC3CCCCC3)c3ccccc3)c3ccccc32)cc1` (centres undefined), which EC50 [1] is on record?
The EC50 was greater than 24.4 µM.

And the CC50 at 72 h [2]?
The CC50 at 72 h was 24.4 µM.

With `COc1ccc(C(C(=O)NC2CCCCC2)N(C(=O)Cc2c[nH]c3ccccc23)c2ccccc2)c(OC)c1OC` (centres undefined) as the compound, how does the EC50 [1] read?
The EC50 was greater than 18.8 µM.

What about the CC50 at 72 h [2] of the same compound?
Its CC50 at 72 h is 18.8 µM.

Which EC50 [1] does the source give for `COc1ccc(C(C(=O)NC2CCCCC2)N(C(=O)Cc2c[nH]c3ccccc23)c2ccc(C(C)C)cc2)c(OC)c1OC` (centres undefined) here?
Its EC50 is greater than 5.9 µM.

And the CC50 at 72 h [2]?
The CC50 at 72 h was 5.9 µM.

With `COc1ccc(C(C(=O)NC2CCCCC2)N(C(=O)Cc2c[nH]c3ccccc23)C2CCCCC2)cc1OC` (centres undefined) as the compound, how does the EC50 [1] read?
The EC50 was greater than 14.6 µM.

What about the CC50 at 72 h [2] of the same compound?
Its CC50 at 72 h is 14.6 µM.

For `COc1cc(C(C(=O)NC2CCCCC2)N(C(=O)c2cc3ccccc3[nH]2)c2ccc(C(C)C)cc2)cc(OC)c1OC` (centres undefined), which EC50 [1] is on record?
Its EC50 is 2 µM.

And the CC50 at 72 h [2]?
The CC50 at 72 h was 19.4 µM.

And the selectivity ratio [3]?
Its selectivity ratio is 9.7.

Which EC50 [1] does the source give for `COc1ccc(C(C(=O)NC2CCCCC2)N(C(=O)Cc2c[nH]c3ccccc23)c2ccc(Br)cc2)c(OC)c1OC` (centres undefined) here?
Its EC50 is greater than 7.2 µM.

What about the CC50 at 72 h [2] of the same compound?
The CC50 at 72 h was 7.2 µM.

Which results are given for `COc1ccc(CCN(C(=O)Cc2c[nH]c3ccccc23)C(C(=O)NC2CCCCC2)c2cc(OC)c(OC)c(OC)c2)cc1OC` (centres undefined)?
EC50 [1]: 5.3 µM; CC50 at 72 h [2]: > 100 µM; selectivity ratio [3]: > 18.9; Kd [4]: 3.66 µM

For `COc1cc(C(C(=O)NC2CCCCC2)N(C(=O)Cc2c[nH]c3ccccc23)c2ccc(C(C)C)cc2)cc(OC)c1OC` (centres undefined), which EC50 [1] is on record?
Its EC50 is 5.2 µM.

And the CC50 at 72 h [2]?
Its CC50 at 72 h is greater than 100 µM.

What about the selectivity ratio [3] of the same compound?
The selectivity ratio was greater than 19.2.
